# Source: PubChem BioAssay (several laboratories)
# hERG rescue: hERG rescue from dofetilide block, primary screen, cell-based, CHO-hERG, FluxOR thallium flux, dofetilide IC70; 310,000 tested, 0.51% active; dofetilide IC70 present; Voltage-gated inwardly rectifying potassium channel KCNH2 (Homo sapiens), Q12809; activation (rescue from dofetilide block), less the hit threshold, % at 10 µM;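 active means activation above the mean of controls blocked by dofetilide plus 5 SD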;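 further: thallium influx through hERG after potassium depolarization seen as dye fluorescence rise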
# KCNQ1 pot: potentiators or activators of KCNQ1 channel, primary screen, cell-based, thallium flux, high-throughput; CHO-K1 KCNQ1, thallium flux FluxOR fluorescence; stronger effect = higher value; B-score at 10 µM; 310,000 tested, 0.35% active; AID 2648, 2010;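 active means fluorescence ratio B-score, a plate-corrected score, at least three library SD, with initial intensity B-score within 5 SD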
#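 assay system = KCNQ1-transfected CHO-K1 cells | medium = assay buffer with matched DMSO | probe or stimulus = depolarizing K+/Tl+ stimulus, K2SO4 and Tl2SO4 each 12.5 mM in 5x stock | dosing = single dose | incubation = dye 90 min, compound 20 min, room temperature | detection = kinetic FluxOR fluorescence, 10 s baseline plus 110 s post-stimulus | evaluation = ratio B score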
# KCNK9 block: KCNK9 potassium channel inhibitors, primary screen, HEK293 cells, thallium flux. FluxOR thallium flux fluorescence; stronger effect = lower value. AID 488922, 2010. B-score at 10 µM. Potassium channel subfamily K member 9 (Homo sapiens), Q9NPC2. 310,000 tested, 1.2% active;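 active means ratio B-score over 3 SD below the library mean, with starting fluorescence within 5 SD of its mean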;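 further: negative B-score means less thallium flux so channel inhibition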
# KCNQ1 block: inhibitors of human KCNQ1 channel, primary screen, cell-based, thallium flux, high-throughput; 310,000 tested, 1.3% active; Potassium voltage-gated channel subfamily KQT member 1 (Homo sapiens), P51787; B-score at 10 µM; CHO-K1 KCNQ1, FluxOR thallium flux fluorescence; stronger effect = higher value;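 active means compounds whose thallium flux B-score, printed positive for inhibition, exceeds three library SD while starting fluorescence stays within three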;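 further: channel opened by potassium depolarization with thallium stimulus after 20 min compound exposure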
# Cl transport mod: KCC2 cotransporter modulators, thallium flux, primary screen, cell-based, HEK293 KCC2, FluoZin-2 fluorescence, MLSMR; Solute carrier family 12 member 5 (Homo sapiens), Q9H2X9; KCC2 cells, thallium flux FluoZin-2 fluorescence; B-score of Tl+ flux slope (higher = more flux/activation; lower = inhibition) at 10 µM; 190,000 tested, 2.2% active; AID 1456, 2008;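 active means thallium flux slope and its plate-corrected score both differing from the plate sample mean at a set confidence after two filtering rounds, in either direction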;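 further: slope of fluorescence scaled to starting intensity during 10 to 20 s after thallium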
# KCNK3 inh: human KCNK3 channel inhibitors, primary screen, CHO cells, FluxOR thallium flux, B-score; Potassium channel subfamily K member 3 (Homo sapiens), O14649; FluxOR fluorescence; stronger effect = lower value; B-score at 10 µM; 340,000 tested, 0.84% active; AID 602410, 2012;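 active means B-score under library mean minus 4 SD, starting fluorescence ratio at most library mean plus 5 SD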;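 further: more negative B-score means stronger inhibition of thallium flux through KCNK3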
# The depositor's hits bear a star; i = inactive; nt = not tested or not shown. This is a sample that favours compounds with a hit; in the whole collection about 4.1% have one here.
SMILES,hERG rescue,KCNQ1 pot,KCNK9 block,KCNQ1 block,Cl transport mod,KCNK3 inh
C/C(=N\N=C(c1ccccc1)c1ccccc1)c1cccs1,-12,i,i,6*,-0.82,i
Cc1oc2c(cc(NS(=O)(=O)c3ccc(C(C)C)cc3)c3ccccc32)c1C(=O)O,-10,i,i,9*,nt,i
CCCNC(=O)c1csc(Nc2cccc3ccccc23)n1,-4,i,-8*,i,nt,i
COc1ccccc1-n1cnc2sc(C)c(C)c2c1=O,6.0*,i,i,i,nt,i
CCn1c2ccccc2c2cc(/C=N/n3cn[nH]c3=S)ccc21,-15,i,i,i,23*,i
Cc1ccc(-n2c(-c3cc(-c4ccco4)[nH]n3)n[nH]c2=S)c(Br)c1,-15,i,i,6*,-3,i
COC(=O)N/N=C(\C)c1ccc(Br)cc1,-6,i,i,i,nt,i
CC(C)C1Cc2c(sc3[nH]c(=S)n(Cc4ccccc4)c(=O)c23)CO1 (centres undefined),8.8*,26*,i,i,19*,i
O=C(Nc1ccc2[nH]c(=S)sc2c1)c1ccccc1,-7,12*,i,i,44*,i
CCOC(=O)CSc1nc2c(sc3ccccc32)c(=O)n1CCCN1CCOCC1,4.9*,i,i,i,-1.2,i
CC(C)N=c1cc2n(-c3ccc(Cl)cc3)c3ccccc3nc-2cc1Nc1ccc(Cl)cc1,-22,i,-10*,17*,nt,i
Cc1cc(-c2nnc(SCC(=O)Nc3ccc(C(F)(F)F)cc3)n2C)no1,6.2*,i,i,i,-0.76,i
Cc1ccc[n+](CC(=O)Nc2cc(C(F)(F)F)ccc2Cl)c1,-4,i,i,i,0.056,i
O=C(CCNS(=O)(=O)c1ccc(Br)s1)NC1CCCC1,-15,i,i,i,-0.14,i
CCS(=O)(=O)c1ccc(OC)c(N=Nc2ccc(O)c3ncccc23)c1,-10,i,i,i,0.51,i
COc1cccc(OC)c1C(=O)Nc1ccc(S(=O)(=O)N2CCCCC2)cc1,-10,i,i,i,nt,i
O=C(CSCc1cc(=O)n2nc(C3CC3)sc2n1)Nc1ccccc1Cl,-7,i,i,i,nt,i
COc1cc(CNc2ncnc3c2[nH]c2ccc(C)cc23)cc(OC)c1,-13,i,i,i,0.45,i
COc1cccc(OCc2cc(C(=O)NCCc3cccc(C)n3)no2)c1,-6,i,i,i,nt,i
CCC(C)(C)n1nnnc1C(c1cc2cc(C)ccc2[nH]c1=O)N1CCCC1 (centres undefined),-6,i,i,i,-0.015,i
O=c1c2ccccc2[nH]c(=S)n1C1CCCCC1,9.3*,9*,i,i,69*,i
Cn1ccsc1=NC(=O)c1ccccc1F,-2,i,i,i,0.065,i
Cc1ccc(S(=O)(=O)c2c(C)nn(C(C)(C)C)c2OC(=O)c2cccs2)cc1,-4,i,i,6*,nt,i
CCOC(=O)c1sc(=NC(=O)/C=C/c2ccccc2)n(C)c1C,-10,i,i,12*,-1.5,i
CCOC(=O)c1ccc(-c2ccc(C3Nc4ccccc4C(=O)N3O)o2)cc1 (centres undefined),-19,i,i,i,7.1*,i
SMILES,hERG rescue,KCNQ1 pot,KCNK9 block,KCNQ1 block,Cl transport mod,KCNK3 inh
COc1ccc(CCC(=O)NNC(=O)c2ccccn2)cc1OC,nt,nt,nt,nt,nt,i
Cc1ccc(S(=O)(=O)NC(C)C(c2cccs2)N2CCN(C)CC2)cc1 (centres undefined),-1,i,i,i,0.086,i
CCCc1noc2c1/C(=N\O)CC(CC(C)SCC)C2 (centres undefined),-4,i,-7*,i,nt,i
Cc1cc(OC(F)F)ccc1NC(=O)Nc1ccc([N+](=O)[O-])cc1,-11,i,i,6*,-1.1,i
O=C(c1ccccc1)c1ccc(O)c(O)c1O,nt,nt,nt,nt,nt,i
C=CCn1c(C)cc(C2=NNC(=NC(C)(C)C)SC2)c1C,-12,i,i,8*,-2,i
Cc1ccccc1NC(=O)N1CCNC(=O)C1CC(=O)Nc1cc(Cl)ccc1Cl (centres undefined),-1,i,i,i,nt,i
CC(N=c1ccccn1C(=O)Nc1cccc(C(F)(F)F)c1)c1ccco1 (centres undefined),-6,i,i,9*,-0.46,i
CC(C)(C)OC(=O)C[C@@H]1C/C=C\C[C@@H](CC(=O)N[C@@H](CO)Cc2ccccc2)C(=O)N2CCC[C@@H]2COC1=O,nt,nt,nt,nt,nt,i
COc1cc(C(=S)N2CCN(c3cccc(Cl)c3)CC2)ccc1O,5.8*,i,i,i,-0.46,i
COc1ccc(-c2c(NC(=O)c3ccco3)oc3c(C)cccc3c2=O)cc1,-11,i,i,i,nt,i
CSC(=S)N/N=C(\C)c1ccc(Br)cc1,5,41*,i,i,84*,i
CC(=O)N1c2ccc(N=Cc3cc(Br)cc(Br)c3O)cc2CC1C (centres undefined),3,8*,i,i,-0.11,nt
Oc1ccc(N2CCN(c3ncnc4sc(-c5ccccc5)cc34)CC2)cc1,-6,i,i,i,-0.16,i
Oc1ccc(Br)cc1-c1n[nH]c(=S)n1Cc1ccccc1,5.9*,11*,i,i,nt,i
O=c1ccn(CCc2c[nH]c3ccccc23)c2c1CCCC2,-5,i,i,i,-0.29,i
CCOC(=O)CNC(=O)Cc1ccc(OC)cc1,-2,i,i,i,0.029,i
COc1cc2c(-c3ccc4[nH]ccc4c3)c(-c3ccc(C#N)cc3)oc(=O)c2cc1OC,nt,nt,nt,nt,nt,i
COc1cccc(OC)c1C(=O)NC(=S)Nc1ccc2oc(=O)ccc2c1,-7,i,i,i,0.023,i
Cc1ccc(C)c(NC(=O)C(=O)NCC2CCCN2S(=O)(=O)c2cccs2)c1 (centres undefined),-17,i,-7.2*,i,nt,i
CN(C)c1ccc(C(=O)Nc2nc3c(s2)CCCC3)cc1,-18,i,i,i,-0.76,i
COC(=O)c1ccccc1CSc1nsc(/C=C/N(C)C)c1C#N,-20,i,i,6*,nt,i
